Reference: ChEMBL document CHEMBL1154352, “Toll-like receptor 7 selective synthetic oligoribonucleotide agonists: synthesis and structure-activity relationship studies” (J Med Chem, 2009)
Activity calls are given as the source filed them. The rule behind the calls is not given here.

Legend:
[1] = target: T1, Toll-like receptor 7 (Homo sapiens) (UniProt Q9NYK1); experiment: Activation of human TLR7 expressed in HEK293XL assessed as fold induction of NF-kappaB activity at 50 ug/ml after 18 hrs by reporter gene assay relative to control
T1 sequence (whole entry): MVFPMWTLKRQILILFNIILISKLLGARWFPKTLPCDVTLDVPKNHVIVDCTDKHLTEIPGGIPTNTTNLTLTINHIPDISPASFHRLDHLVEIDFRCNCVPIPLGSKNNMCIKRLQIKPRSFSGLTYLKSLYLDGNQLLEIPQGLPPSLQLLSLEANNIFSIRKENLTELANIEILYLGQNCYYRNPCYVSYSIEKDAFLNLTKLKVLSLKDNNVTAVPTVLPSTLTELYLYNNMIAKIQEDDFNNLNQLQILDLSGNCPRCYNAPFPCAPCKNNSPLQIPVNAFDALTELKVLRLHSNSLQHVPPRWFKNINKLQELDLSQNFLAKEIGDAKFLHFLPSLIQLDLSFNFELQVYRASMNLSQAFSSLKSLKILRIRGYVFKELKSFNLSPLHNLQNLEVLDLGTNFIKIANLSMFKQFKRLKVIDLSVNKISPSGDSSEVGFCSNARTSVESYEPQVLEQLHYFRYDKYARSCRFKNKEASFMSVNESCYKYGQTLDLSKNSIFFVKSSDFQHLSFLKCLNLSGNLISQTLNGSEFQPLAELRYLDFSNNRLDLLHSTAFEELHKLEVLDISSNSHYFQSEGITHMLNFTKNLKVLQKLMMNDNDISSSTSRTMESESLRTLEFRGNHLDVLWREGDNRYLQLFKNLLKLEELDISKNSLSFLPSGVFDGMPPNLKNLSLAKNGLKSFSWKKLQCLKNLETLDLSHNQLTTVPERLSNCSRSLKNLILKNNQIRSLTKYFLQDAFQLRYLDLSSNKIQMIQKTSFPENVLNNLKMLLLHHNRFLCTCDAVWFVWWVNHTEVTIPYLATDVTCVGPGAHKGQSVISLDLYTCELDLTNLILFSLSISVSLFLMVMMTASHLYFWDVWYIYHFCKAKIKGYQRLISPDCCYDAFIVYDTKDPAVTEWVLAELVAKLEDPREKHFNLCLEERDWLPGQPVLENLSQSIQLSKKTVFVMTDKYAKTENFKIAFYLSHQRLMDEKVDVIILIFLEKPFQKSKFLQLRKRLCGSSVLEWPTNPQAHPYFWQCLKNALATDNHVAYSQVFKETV
Outline: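 HEK293 cells stably expressing human TLR7 or TLR8, transiently transfected with SEAP reporter plasmid; medium replaced, SIMRA compounds added, 18 h incubation. Supernatant SEAP measured by QuantiBlue; expressed as fold increase in NF-κB activity over PBS control. Tabulated data at 50 μg/mL, representative of three independent experiments.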

[2] = target: T2, Toll-like receptor 9 (Mus musculus) (UniProt Q9EQU3); experiment: Activation of mouse TLR9 expressed in HEK293 assessed as induction of NF-kappaB activity reporter gene assay; type: cell-based
T2 sequence (whole entry): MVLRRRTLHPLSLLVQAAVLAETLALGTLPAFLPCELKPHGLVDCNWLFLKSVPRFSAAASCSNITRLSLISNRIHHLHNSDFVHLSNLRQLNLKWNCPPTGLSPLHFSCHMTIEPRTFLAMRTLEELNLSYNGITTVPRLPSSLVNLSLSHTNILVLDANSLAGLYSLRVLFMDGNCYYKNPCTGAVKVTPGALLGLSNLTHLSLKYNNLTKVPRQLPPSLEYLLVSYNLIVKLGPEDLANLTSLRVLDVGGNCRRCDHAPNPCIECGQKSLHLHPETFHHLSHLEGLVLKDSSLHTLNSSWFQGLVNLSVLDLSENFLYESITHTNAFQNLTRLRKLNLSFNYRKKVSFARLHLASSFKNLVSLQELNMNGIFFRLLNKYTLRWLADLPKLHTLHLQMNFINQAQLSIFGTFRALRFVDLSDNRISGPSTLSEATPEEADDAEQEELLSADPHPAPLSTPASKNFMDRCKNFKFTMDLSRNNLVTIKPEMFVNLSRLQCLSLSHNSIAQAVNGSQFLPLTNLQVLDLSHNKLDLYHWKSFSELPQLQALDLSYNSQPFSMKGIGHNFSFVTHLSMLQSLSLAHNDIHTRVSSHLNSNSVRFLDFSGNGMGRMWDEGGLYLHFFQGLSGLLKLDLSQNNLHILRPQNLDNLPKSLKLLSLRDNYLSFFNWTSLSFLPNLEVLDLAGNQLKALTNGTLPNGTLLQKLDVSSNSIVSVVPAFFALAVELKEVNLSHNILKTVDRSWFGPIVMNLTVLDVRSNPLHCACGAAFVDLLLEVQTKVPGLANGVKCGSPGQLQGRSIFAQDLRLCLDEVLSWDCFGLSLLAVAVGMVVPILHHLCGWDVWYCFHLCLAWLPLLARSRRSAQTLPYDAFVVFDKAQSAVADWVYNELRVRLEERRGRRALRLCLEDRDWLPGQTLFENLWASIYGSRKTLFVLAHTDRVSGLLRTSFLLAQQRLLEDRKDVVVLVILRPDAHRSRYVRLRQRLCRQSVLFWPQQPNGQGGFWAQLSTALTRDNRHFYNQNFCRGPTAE

Row | SMILES | fold change (FC) [1] | Activity [2]
1 | Nc1ccn([C@@H]2O[C@H](COP(=O)(S)O[C@H]3[C@@H](O)[C@H](n4cnc5c(N)ncnc54)O[C@@H]3CO)[C@@H](OP(=O)(S)OC[C@H]3O[C@@H](n4ccc(=O)[nH]c4=O)[C@H](O)[C@@H]3OP(=O)(S)OC[C@H]3O[C@@H](n4ccc(=O)[nH]c4=O)[C@H](O)[C@@H]3OP(=O)(S)OC[C@H]3O[C@@H](n4ccc5c(=O)[nH]c(N)nc54)[C@H](O)[C@@H]3OP(=O)(S)OC[C@H]3O[C@@H](n4cnc5c(N)ncnc54)[C@H](O)[C@@H]3OP(=O)(S)OC[C@H]3O[C@@H](n4cnc5c(N)ncnc54)[C@H](O)[C@@H]3OP(=O)(S)OC[C@H]3O[C@@H](n4ccc(N)nc4=O)[C@H](O)[C@@H]3OP(=O)(S)OC[C@H]3O[C@@H](n4ccc(=O)[nH]c4=O)[C@H](O)[C@@H]3OP(=O)(S)OC[C@H]3O[C@@H](n4ccc(=O)[nH]c4=O)[C@H](O)[C@@H]3OP(=O)(S)OC[C@H]3O[C@@H](n4ccc5c(=O)[nH]c(N)nc54)[C@H](O)[C@@H]3OP(=O)(S)OCC(O)COP(=O)(S)O[C@H]3[C@@H](O)[C@H](n4ccc5c(=O)[nH]c(N)nc54)O[C@@H]3COP(=O)(S)O[C@H]3[C@@H](O)[C@H](n4ccc(=O)[nH]c4=O)O[C@@H]3COP(=O)(S)O[C@H]3[C@@H](O)[C@H](n4ccc(=O)[nH]c4=O)O[C@@H]3COP(=O)(S)O[C@H]3[C@@H](O)[C@H](n4ccc(N)nc4=O)O[C@@H]3COP(=O)(S)O[C@H]3[C@@H](O)[C@H](n4cnc5c(N)ncnc54)O[C@@H]3COP(=O)(S)O[C@H]3[C@@H](O)[C@H](n4cnc5c(N)ncnc54)O[C@@H]3COP(=O)(S)O[C@H]3[C@@H](O)[C@H](n4ccc5c(=O)[nH]c(N)nc54)O[C@@H]3COP(=O)(S)O[C@H]3[C@@H](O)[C@H](n4ccc(=O)[nH]c4=O)O[C@@H]3COP(=O)(S)O[C@H]3[C@@H](O)[C@H](n4ccc(=O)[nH]c4=O)O[C@@H]3COP(=O)(S)O[C@H]3[C@@H](O)[C@H](n4ccc(N)nc4=O)O[C@@H]3COP(=O)(S)O[C@H]3[C@@H](O)[C@H](n4cnc5c(N)ncnc54)O[C@@H]3CO)[C@H]2O)c(=O)n1 (stereo partly specified) | 14.7 | inactive
2 | Nc1ccn([C@@H]2O[C@H](COP(=O)(S)O[C@H]3[C@@H](O)[C@H](n4ccc(N)nc4=O)O[C@@H]3COP(=O)(S)O[C@H]3[C@@H](O)[C@H](n4cnc5c(N)ncnc54)O[C@@H]3COP(=O)(S)O[C@H]3[C@@H](O)[C@H](n4ccc5c(=O)[nH]c(N)nc54)O[C@@H]3COP(=O)(S)O[C@H]3[C@@H](O)[C@H](n4ccc(=O)[nH]c4=O)O[C@@H]3COP(=O)(S)O[C@H]3[C@@H](O)[C@H](n4ccc(=O)[nH]c4=O)O[C@@H]3COP(=O)(S)O[C@H]3[C@@H](O)[C@H](n4ccc(N)nc4=O)O[C@@H]3COP(=O)(S)O[C@H]3[C@@H](O)[C@H](n4cnc5c(N)ncnc54)O[C@@H]3CO)[C@@H](OP(=O)(S)OC[C@H]3O[C@@H](n4ccc(=O)[nH]c4=O)[C@H](O)[C@@H]3OP(=O)(S)OC[C@H]3O[C@@H](n4ccc5c(=O)[nH]c(N)nc54)[C@H](O)[C@@H]3OP(=O)(S)OC[C@H]3O[C@@H](n4ccc(=O)[nH]c4=O)[C@H](O)[C@@H]3OP(=O)(S)OCC(O)COP(=O)(S)O[C@H]3[C@@H](O)[C@H](n4ccc(=O)[nH]c4=O)O[C@@H]3COP(=O)(S)O[C@H]3[C@@H](O)[C@H](n4ccc5c(=O)[nH]c(N)nc54)O[C@@H]3COP(=O)(S)O[C@H]3[C@@H](O)[C@H](n4ccc(=O)[nH]c4=O)O[C@@H]3COP(=O)(S)O[C@H]3[C@@H](O)[C@H](n4ccc(N)nc4=O)O[C@@H]3COP(=O)(S)O[C@H]3[C@@H](O)[C@H](n4ccc(N)nc4=O)O[C@@H]3COP(=O)(S)O[C@H]3[C@@H](O)[C@H](n4cnc5c(N)ncnc54)O[C@@H]3COP(=O)(S)O[C@H]3[C@@H](O)[C@H](n4ccc5c(=O)[nH]c(N)nc54)O[C@@H]3COP(=O)(S)O[C@H]3[C@@H](O)[C@H](n4ccc(=O)[nH]c4=O)O[C@@H]3COP(=O)(S)O[C@H]3[C@@H](O)[C@H](n4ccc(=O)[nH]c4=O)O[C@@H]3COP(=O)(S)O[C@H]3[C@@H](O)[C@H](n4ccc(N)nc4=O)O[C@@H]3COP(=O)(S)O[C@H]3[C@@H](O)[C@H](n4cnc5c(N)ncnc54)O[C@@H]3CO)[C@H]2O)c(=O)n1 (stereo partly specified) | 6.1 | inactive
3 | Nc1ccn([C@@H]2O[C@H](COP(=O)(S)O[C@H]3[C@@H](O)[C@H](n4ccc5c(=O)[nH]c(N)nc54)O[C@@H]3COP(=O)(S)O[C@H]3[C@@H](O)[C@H](n4cnc5c(N)ncnc54)O[C@@H]3COP(=O)(S)O[C@H]3[C@@H](O)[C@H](n4cnc5c(N)ncnc54)O[C@@H]3COP(=O)(S)O[C@H]3[C@@H](O)[C@H](n4ccc5c(=O)[nH]c(N)nc54)O[C@@H]3COP(=O)(S)O[C@H]3[C@@H](O)[C@H](n4ccc(=O)[nH]c4=O)O[C@@H]3COP(=O)(S)O[C@H]3[C@@H](O)[C@H](n4ccc(=O)[nH]c4=O)O[C@@H]3COP(=O)(S)O[C@H]3[C@@H](O)[C@H](n4cnc5c(N)ncnc54)O[C@@H]3COP(=O)(S)O[C@H]3[C@@H](O)[C@H](n4cnc5c(N)ncnc54)O[C@@H]3CO)[C@@H](OP(=O)(S)OC[C@H]3O[C@@H](n4ccc(=O)[nH]c4=O)[C@H](O)[C@@H]3OP(=O)(S)OC[C@H]3O[C@@H](n4ccc5c(=O)[nH]c(N)nc54)[C@H](O)[C@@H]3OP(=O)(S)OCC(O)COP(=O)(S)O[C@H]3[C@@H](O)[C@H](n4ccc5c(=O)[nH]c(N)nc54)O[C@@H]3COP(=O)(S)O[C@H]3[C@@H](O)[C@H](n4ccc(=O)[nH]c4=O)O[C@@H]3COP(=O)(S)O[C@H]3[C@@H](O)[C@H](n4ccc(N)nc4=O)O[C@@H]3COP(=O)(S)O[C@H]3[C@@H](O)[C@H](n4ccc5c(=O)[nH]c(N)nc54)O[C@@H]3COP(=O)(S)O[C@H]3[C@@H](O)[C@H](n4cnc5c(N)ncnc54)O[C@@H]3COP(=O)(S)O[C@H]3[C@@H](O)[C@H](n4cnc5c(N)ncnc54)O[C@@H]3COP(=O)(S)O[C@H]3[C@@H](O)[C@H](n4ccc5c(=O)[nH]c(N)nc54)O[C@@H]3COP(=O)(S)O[C@H]3[C@@H](O)[C@H](n4ccc(=O)[nH]c4=O)O[C@@H]3COP(=O)(S)O[C@H]3[C@@H](O)[C@H](n4ccc(=O)[nH]c4=O)O[C@@H]3COP(=O)(S)O[C@H]3[C@@H](O)[C@H](n4cnc5c(N)ncnc54)O[C@@H]3COP(=O)(S)O[C@H]3[C@@H](O)[C@H](n4cnc5c(N)ncnc54)O[C@@H]3CO)[C@H]2O)c(=O)n1 (stereo partly specified) | 13.7 | inactive
